# Results gathered from unrelated publications.
# Compare with care: the assays were run in different laboratories.
# Read-out: cell growth or viability
Compound,cell line,test,setting,quantity,value
COc1ccc(NC(=O)c2c(Nc3ccccc3)sc(C#N)c2NC(=O)CNc2ccc(C)cc2)cc1,HepG2,SRB,"10 nM, 48 h",viability,88.3%
COc1cc([C@@H]2c3cc4c(cc3[C@@H](O[C@@H]3O[C@@H]5CO[C@@H](C)O[C@H]5[C@H](O)[C@H]3O)[C@H]3COC(=O)[C@H]23)OCO4)cc(OC)c1O,CCD-18Co,MTS,72 h,IC50,40.3 µM
C=CC(=O)Nc1cccc(Nc2nc(Nc3ccc(OCCOC)cc3)ncc2F)c1,Ramos,,48 h,GI50,9.2 µM
COc1ccc(NC(=O)c2c(Nc3ccccc3)sc(C(=O)NN=Cc3cc(OC)c(OC)c(OC)c3)c2NC(C)=O)cc1,HepG2,SRB,"10 nM, 48 h",viability,89.2%
CCOC(=O)c1sc(NCc2ncccn2)nc1-c1ccccn1,Huh-7,,,CC50,> 40 µM
Cc1cc(Nc2ccc(C(=O)N/N=C/c3ccc(C)s3)cc2)c2cccc(O)c2n1,Huh-7,MTT,20 µM,inhibition,43.3%
COc1ccc(NC(=O)c2c(Nc3ccccc3)sc(C#N)c2NC(=O)CNc2ccc(OC)c(OC)c2)cc1,HepG2,SRB,"1 µM, 48 h",viability,83.7%
Cc1cc(Nc2ccc(C(=O)N/N=C/c3cccc(Oc4ccccc4)c3)cc2)c2cccc(O)c2n1,Huh-7,MTT,20 µM,inhibition,61%
CCOC(=O)c1ccc(-n2c(-c3ccc(C)cc3)cc(-c3ccc(O)cc3)c(C#N)c2=O)cc1,HepG2,MTT,"25 µM, 24 h",viability,33.1%
Cc1cc(Nc2ccc(C(=O)N/N=C/c3ccnc(Cl)c3)cc2)c2cccc(O)c2n1,Huh-7,MTT,20 µM,inhibition,32.9%
CCCCCCCCCCCCNC(=S)NCCCC[C@H](NC(=O)OCc1ccccc1)C(=O)N[C@@H](C)C(=O)N[C@@H](CCCNC(=N)N)C(N)=O,HEK-293T,MTT,72 h,EC50,102 to 121 µM
COc1cc2c(Nc3ccc(Br)cc3F)ncnc2cc1OCC1CCN(C)CC1,NCI-H292,ATP luminescence,72 h,GI50,1.14 µM
CC(=O)Oc1ccc(/C=N/NC(=O)c2ccc(Nc3cc(C)nc4c(O)cccc34)cc2)cc1,Huh-7,MTT,20 µM,inhibition,31.2%
COc1ccc(NC(=O)c2c(Nc3ccccc3)sc(C(=O)NN=Cc3ccc(C)cc3)c2NC(C)=O)cc1,HepG2,SRB,"0.1 µM, 48 h",viability,89.2%
CCOC(=O)c1ccc(-n2c(C)cc(/C=C/c3ccc(OCC)cc3)c(C#N)c2=O)cc1,HepG2,MTT,"3.125 µM, 24 h",viability,100%
Cc1cc(Nc2ccc(C(=O)N/N=C/c3cccs3)cc2)c2cccc(O)c2n1,Huh-7,MTT,20 µM,inhibition,42.1%
CCCCCCCCCCCCNC(=S)NCCCC[C@H](NS(C)(=O)=O)C(=O)N[C@H](C)C(=O)N[C@@H](CCCNC(=N)N)C(=O)N1CCOCC1,HEK-293T,MTT,72 h,EC50,> 100 µM
CNC(=O)c1cc(Oc2ccc(NC(=O)Nc3ccc(Cl)c(C(F)(F)F)c3)cc2)ccn1,HepG2,SRB,"100 µM, 48 h",viability,40.3%
Cc1c(NC(=O)c2ccc(C(C)(C)C)cc2)cccc1-c1cn(C)c(=O)c(Nc2ccc(C(=O)N3CCOCC3)cc2)n1,Ramos,,48 h,GI50,> 10 µM
CCOCc1sc(NCc2ncccn2)nc1-c1ccccn1,Huh-7,,,CC50,> 40 µM
CCOC(=O)c1ccc(NC(=O)C2=C3C(=Nc4ccccc43)NC2=O)cc1,HepG2,MTT,"6.25 µM, 24 h",viability,90.2%
COc1ccc(NC(=O)c2c(Nc3ccccc3)sc(C(=O)NN=Cc3ccccc3)c2NC(C)=O)cc1,HepG2,SRB,"100 µM, 48 h",viability,60.2%
CC(C)C[C@H](NC(=O)[C@H](Cc1ccccc1)NC(=O)c1cnccn1)B(O)O,HEC-1B,ATP luminescence,,IC50,0.0096 µM
Cc1cc(Nc2ccc(C(=O)N/N=C/c3cc4ccccc4[nH]3)cc2)c2cccc(O)c2n1,Huh-7,MTT,20 µM,inhibition,60.2%
CCCCCCCCCCCCNC(=O)NCCCC[C@H](NS(C)(=O)=O)C(=O)N[C@H](C)C(=O)N[C@@H](CCCNC(=N)N)C(N)=O,HEK-293T,MTT,72 h,EC50,28.6 to 38 µM
COc1cc(Nc2nccc(-c3cnn4nc(OC)ccc34)n2)cc(C(F)(F)F)c1,HEC-1B,ATP luminescence,,IC50,> 3 µM
CCOC(=O)c1ccc(-n2c(C)cc(/C=C/c3ccc(OC)cc3)c(C#N)c2=O)cc1,HepG2,MTT,"25 µM, 24 h",viability,72.6%
COc1ccc(NC(=O)c2c(Nc3ccccc3)sc(C#N)c2NC(=O)CNc2ccccc2Cl)cc1,HepG2,SRB,"100 µM, 48 h",viability,90.3%
Cc1cc(Nc2ccc(C(=O)N/N=C/c3ccccc3)cc2)c2cccc(O)c2n1,Huh-7,MTT,20 µM,inhibition,32.3%
CCOC(=O)c1ccc(-n2c(C)cc(C)c(C#N)c2=O)cc1,HepG2,MTT,"50 µM, 24 h",viability,51.2%
COc1ccc(NC(=O)c2c(Nc3ccccc3)sc(C#N)c2NC(=O)CNc2ccc([N+](=O)[O-])cc2)cc1,HepG2,SRB,"0.1 µM, 48 h",viability,75.2%
